ARFGAP1 inh – inhibitors of rat ARFGAP1; hit rate 0.26% among 360,000; AID 651572; Arfgap1-stimulated ARF1 GTP hydrolysis, GDP FP detection; Q62848; inhibition, % at 16.5 µM;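 active = inhibition above a per-plate limit, mean inhibition of low control wells plus 3 SD, cut at about 25% in these data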;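 also: 0% = DMSO wells with enzyme and 100% = wells lacking Arfgap1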
Target sequence (Q62848 1-136 limits assumed): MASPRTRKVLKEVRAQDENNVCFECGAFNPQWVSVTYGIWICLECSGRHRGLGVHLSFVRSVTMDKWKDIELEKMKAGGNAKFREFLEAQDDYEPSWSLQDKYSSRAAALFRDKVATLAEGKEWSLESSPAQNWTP
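system = rat Arfgap1 catalytic domain, aa 1-136 | technique = FP, GDP Alexa 633 tracer displaced from anti-GDP antibody, 620/688 nm | compound = one concentration, 16.5 µM, DMSO 1.26% | medium = HEPES-based buffer, pH 7.5 | timing = compound-enzyme preincubation 20 min, reaction 120 min, detection 60 min, 25 °C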
pPAFAH inh – pPAFAH (human) enzyme inhibition. hit rate 1.5% among 330,000. recombinant pPAFAH, FP-rhodamine probe fluorescence polarization. Q13093. inhibition, % at 3.39 µM. AID 463082;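 active = inhibition above the mean inhibition across the screen plus 3 SD, cut at about 25% in these data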;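 also: inhibitors block binding of the rhodamine activity-based probe so polarization drops; 0% = enzyme with DMSO and 100% = wells lacking pPAFAH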
PAFAH1B2 FP inh – inhibitors of human PAFAH1B2; recombinant PAFAH1B2, FP-rhodamine activity probe, fluorescence polarization; P68402; AID 492953; hit rate 1.2% among 340,000; inhibition, % at 3.39 µM;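 active = inhibition above the mean of all tested compounds plus 3 SD, cut at about 24% in these data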;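 also: 0% = enzyme with DMSO and 100% = wells lacking PAFAH1B2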
Target sequence (P68402 whole entry, looked up): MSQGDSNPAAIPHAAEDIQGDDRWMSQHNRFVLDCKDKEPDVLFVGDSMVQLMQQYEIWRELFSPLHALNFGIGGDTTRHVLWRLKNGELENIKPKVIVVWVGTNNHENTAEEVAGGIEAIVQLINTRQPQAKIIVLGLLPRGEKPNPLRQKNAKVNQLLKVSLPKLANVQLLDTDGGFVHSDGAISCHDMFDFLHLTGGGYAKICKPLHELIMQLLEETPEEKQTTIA
PAFAH2 FP inh – inhibitors of human PAFAH2 | Q99487 | recombinant PAFAH2, FP-rhodamine activity probe, fluorescence polarization | inhibition, % at 3.39 µM | hit rate 0.99% among 340,000;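 active = inhibition above the mean over all tested compounds plus 3 SD, cut at about 30% in these data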;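 also: inhibitors block probe labeling of enzyme so polarization drops; 0% = enzyme with DMSO and 100% = wells lacking PAFAH2 protein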
PAFAH1B3 inh – inhibitors of human PAFAH1B3 | recombinant PAFAH1B3, FP-rhodamine probe, fluorescence polarization | Q15102 | inhibition, % at 3.39 µM | AID 492972 | hit rate 0.28% among 340,000;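 active = inhibition above the screen-wide average of all tested compounds plus 3 SD, cut at about 25% in these data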;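 also: 0% = enzyme with DMSO only and 100% = wells lacking PAFAH1B3 protein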
ASAP1 GAP inh – blocks human ASAP1-stimulated Arf1 GTP hydrolysis; Q9ULH1; GDP FP detection; inhibition, % at 16.5 µM; hit rate 0.19% among 360,000; in the data active = inhibition above about 25%;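 also: 0% = vehicle with enzyme and substrate and 100% = no enzyme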
pPAFAH confirm – pPAFAH (human) inhibition, confirmed | hit rate 72% among 2,300 | recombinant pPAFAH, FP-Rh probe fluorescence polarization | inhibition, % at 3.39 µM | shares compounds with pPAFAH inh;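 active = mean inhibition of the triplicate above the hit cutoff set for the earlier primary screen, cut at about 25% in these data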;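 also: 0% = enzyme with DMSO and 100% = wells lacking pPAFAH enzyme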
Numbers without * were called inactive; / = no result shown. Only some compounds are listed: those with a hit (about 2.7% of all), similar ones and a draw of the others.

SMILES	ARFGAP1 inh	pPAFAH inh	PAFAH1B2 FP inh	PAFAH2 FP inh	PAFAH1B3 inh	ASAP1 GAP inh	pPAFAH confirm
CCOC(=O)C1=C(C)NC(SCc2cc(=O)[nH][nH]2)=C(C#N)C1c1cccs1 (stereo not drawn)	5	47*	4	-2	0	4	13
O=C1c2cc(Br)ccc2N(Cc2ccc(Br)cc2)S(=O)(=O)C1c1cc(Cl)c(Cl)cc1[N+](=O)[O-] (stereo not drawn)	/	45*	44*	54*	20	/	55*
Cc1ccc(C)n1NC(=O)c1ccccc1O	-10	32*	-1	9	2	9	/
COc1cc2cc3c(N)c(C(=O)Nc4sc(C)c(C)c4C#N)sc3nc2cc1OC	-19	52*	7	23	14	10	14
Cc1ccc(N=C2NC(=O)/C(=C/C=C/c3ccco3)S2)cc1	-1	68*	0	21	13	15	33*
COc1ccc(-c2csc(NC(=O)c3ccc(C(C)(C)C)cc3)c2C(=O)O)cc1	/	37*	/	/	/	/	41*
Cc1ccc(NC(=O)Cc2ccccc2Cl)cc1S(=O)(=O)N(C)C	0	2	-6	6	0	10	/
O=C1NN(c2ccc(Br)cc2)C(=O)/C1=C\c1ccc(O)cc1O	-1	37*	15	24	6	4	25*
CC(C)(c1ccccc1)c1ccc(OCCCN2CCNCC2)cc1	12	39*	4	-9	-4	9	25*
COc1cc2[nH]c3c(N4CCN(c5ccc(Cl)cc5)CC4)ncnc3c2cc1OC	9	62*	12	1	38*	2	54*
CC(C)(C)OC(=O)N1CCC2CCN(CCc3ccccc3)CC21 (stereo not drawn)	-5	/	/	/	/	-6	/
Nc1[nH]c(C(=O)c2ccccc2)c(-c2ccccc2Br)c1C(=O)NCCc1ccc(Cl)cc1Cl	5	/	/	/	/	-4	/
CSCc1cccc(C(=O)OC(C)C(=O)Nc2c(C)n(C)n(-c3ccccc3)c2=O)c1 (stereo not drawn)	-12	-6	4	6	4	-3	/
O=C1CC(Nc2ccc(N3CCOCC3)cc2)C(=O)N1c1cccc(C(F)(F)F)c1 (stereo not drawn)	/	46*	3	12	4	/	6
N#C/C(=N\Nc1ccc(Cl)c(Cl)c1)C(=O)C1CC1	-1	41*	/	/	/	5	40*
CCc1cc(C(=O)N2CCN(c3ncccn3)CC2)sc1C	9	0	-3	7	0	3	/
CN(C(=O)c1cccc(NC(=O)Cc2ccc(NC(=O)C3CCN(C(=O)CCc4ccccc4)CC3)cc2)c1)C1CCC1	-10	/	11	-5	10	-10	/
N#CC1=C(N)Oc2cc(N)ccc2C1c1ccc(F)cc1 (stereo not drawn)	0	11	5	-1	5	-2	/
COc1ccc(C(C(=O)NCC2CCCO2)N(Cc2cccs2)C(=O)c2snc(C(N)=O)c2N)cc1OC (stereo not drawn)	-7	38*	5	6	0	4	5
CO[C@H]1/C=C/O[C@@]2(C)Oc3c(C)c(O)c4c(O)c(c(C=NN5CCN(C)CC5)c(O)c4c3C2=O)NC(=O)/C(C)=C\C=C\[C@H](C)[C@H](O)[C@@H](C)[C@@H](O)[C@@H](C)[C@H](OC(C)=O)[C@@H]1C	0	18	8	3	11	12	/
COc1ccc2[nH]c(O)c(N=NC(=O)c3ccc(NS(=O)(=O)c4cccs4)cc3)c2c1	-6	44*	21	23	32*	-5	39*
COC(=O)COc1ccc(C2Nc3c(Cl)ccc(C(=O)O)c3C3C=CCC32)cc1 (stereo not drawn)	2	36*	3	28	6	0	11
CC(=O)c1c(C)[nH]c(C(=O)OC(C)C(=O)NC2CCCCC2)c1C (stereo not drawn)	11	/	/	/	/	-8	/
CCOc1ccc(NS(=O)(=O)c2ccc(C(=O)NCC3(N(C)C)CCCCC3)cc2)cc1	-6	52*	4	0	3	0	45*
COC(=O)C1=C(O)/C(=C\c2ccc(CNS(=O)(=O)c3ccc(Cl)cc3)o2)N=C1C	8	16	7	16	3	-12	/
O=C(NCc1ccccc1)[C@@H]1CCCN1C(=O)[C@H]1CCCN1C(=O)c1cc(F)cc(F)c1	4	/	/	/	/	-7	/
Cc1ccc(S(=O)(=O)Nc2ccc(C(=O)Nc3ccncc3)cc2)cc1	-11	1	5	-13	5	9	/
Cc1nc2cc(C(=O)OCC(=O)Nc3cccc(Cl)c3)ccc2n1-c1ccccc1	6	43*	-4	64*	-2	-9	41*
